From PubChem BioAssay
ERAP1 inh = blocks human ERAP1 aminopeptidase activity. AID 652197. recombinant ERAP1, Leu-AMC fluorescence, 60 min. inhibition, % at 10.7 µM. actives 0.15% (n = 340,000);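 active means mean replicate inhibition of at least 30%, or all replicates individually reaching that 30% level; inactive means mean below 30% and not every replicate reaching it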;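 further: 0% = neutral control wells and 100% = L-leucinethiol positive control wells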
PGC1a acetyl inh = PGC1a acetylation modulation, inhibitor mode | U2OS PGC1a acetylation, AlphaScreen anti-acetyl-lysine; with virally co-expressed GCN5 acetyltransferase | inhibition, % at 15.6 µM | actives 0.17% (n = 350,000) | AID 651687;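 active means every replicate shows inhibition of at least 40%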;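 further: 0% = neutral control wells and 100% = positive control wells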
rRNA inh HTS = selective bacterial rRNA inhibition in E. coli; E. coli WT GFP vs humanized-ribosome RFP mutants, fluorescence, 24 h; stronger effect = lower value; DMSO median 0, no signal -100; GFP signal change (wild-type ribosome), % (test concentration not listed); actives 1.6% (n = 350,000); AID 720706;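 active means significant combined selectivity score with lowered wild-type GFP, culture density cut under 30%, mutant RFP and density less affected; inactive means any of these conditions unmet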
CASP6 VEID inh = caspase-6 (human) enzyme inhibition. P55212. purified caspase-6, Z-VEID-R110 cleavage fluorescence. inhibition, % at 12.5 µM. actives 0.53% (n = 350,000);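 active means mean inhibition across replicates at least about 35%, with every replicate also reaching that limit, limit read from the data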;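 further: 0% = median of neutral control wells and 100% = no fluorescence left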
Target sequence (P55212 24-179 limits assumed): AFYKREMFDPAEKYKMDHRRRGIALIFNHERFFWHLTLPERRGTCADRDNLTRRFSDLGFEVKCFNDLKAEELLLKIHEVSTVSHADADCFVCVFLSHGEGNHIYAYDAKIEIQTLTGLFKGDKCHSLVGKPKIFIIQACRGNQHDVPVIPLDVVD
Target sequence (P55212 194-293 limits assumed): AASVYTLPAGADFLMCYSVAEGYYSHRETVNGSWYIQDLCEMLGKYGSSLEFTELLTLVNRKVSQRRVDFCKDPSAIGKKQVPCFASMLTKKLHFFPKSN
ARNT TACC3 PPI = ARNT/TACC3 interaction disruption. Q9Y6A5. AlphaScreen His-ARNT PAS-B/GST-TACC3 binding, luminescence; TACC3 fragment carries E629A point mutation. inhibition, % at 9.99 µM. actives 0.66% (n = 390,000). AID 623870;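 active means mean inhibition of replicates at least 50% and at least half of replicates each reaching 50%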;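 further: 0% = complete ARNT plus TACC3 wells and 100% = ARNT alone without TACC3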
S100A4 inh HTS = S100A4-myosin IIA interaction inhibition | S100A4/TAMRA-MyoIIA peptide fluorescence polarization | inhibition, % at 10.7 µM | actives 0.14% (n = 360,000) | P26447;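 active means mean inhibition of at least 70% across replicates, with every replicate also reaching that level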
Target sequence (P26447 whole entry, looked up): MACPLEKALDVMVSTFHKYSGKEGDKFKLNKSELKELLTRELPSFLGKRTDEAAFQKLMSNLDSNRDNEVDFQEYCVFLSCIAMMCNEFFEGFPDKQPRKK
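Material: S100A4 monomer protein / Buffer or medium: 50 mM HEPES pH 7.2, 10 mM CaCl2, 100 mM KCl / Times: 5 min incubation before reading / Benchmarks: neutral control DMSO, positive control TFP / Reagent: labelled myosin peptide probe, 5 nM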
AlphaScreen ctr = AlphaScreen artifact in ARNT/TACC3 counter-screen. His-ARNT PASB-GST AlphaScreen artifact counter-screen, luminescence. AID 651705. AC50, µM (series often up to 68 µM), for the others: top-dose activity change, negative = signal decrease. shares compounds with ARNT TACC3 PPI. actives 50% (n = 1,200);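 active means every separate test run was called active for a drop in luminescence, with AC50 within twice the top valid dose, actives reach about 71 µM in these data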
An asterisk follows results filed as active; [ ] = remark or other dose. Hits are enriched below; roughly 2.4% of the tested compounds scored in any of these assays.

Results for O=C(Nc1cn2ccccc2n1)c1cc(-c2ccccc2)on1 ?
AlphaScreen ctr: -7%[38 µM]

What do the screens show for `C[C@H]1CN([C@@H](C)CO)C(=O)c2cccc(NS(=O)(=O)c3cccs3)c2O[C@H]1CN(C)S(=O)(=O)c1cccs1`?
ERAP1 inh: -5; PGC1a acetyl inh: -12; rRNA inh HTS: -5; CASP6 VEID inh: 1; ARNT TACC3 PPI: 1; S100A4 inh HTS: -5

Results for CCCN(C)C[C@@H]1Oc2ncc(C#CC3(O)CCCC3)cc2C(=O)N([C@H](C)CO)C[C@@H]1C ?
ERAP1 inh: 3; PGC1a acetyl inh: -1; rRNA inh HTS: 5; CASP6 VEID inh: -6; ARNT TACC3 PPI: -4; S100A4 inh HTS: -9

Results for Oc1ccc(C2=Nn3c(nnc3-c3ccco3)SC2)cc1O ?
PGC1a acetyl inh: 17; ARNT TACC3 PPI: 70*; AlphaScreen ctr: -35%

Results for O=C(C[C@@H]1C[C@@H]2c3cc(NC(=O)Nc4ccc(C(F)(F)F)cc4)ccc3O[C@@H]2[C@H](CO)O1)NCc1cccnc1 ?
ERAP1 inh: 1; PGC1a acetyl inh: 4; rRNA inh HTS: 2; CASP6 VEID inh: 2; ARNT TACC3 PPI: 1; S100A4 inh HTS: 0

How did O=C(c1cccnc1)N1C[C@H]2[C@@H](c3ccccc31)[C@H](CO)N2C(=O)CN1CCOCC1 do in these assays?
PGC1a acetyl inh: 1; rRNA inh HTS: 3; ARNT TACC3 PPI: 0; S100A4 inh HTS: 9

How did Cc1ccc(S(=O)(=O)Nc2ccc3c(c2)CC(=O)N([C@H](C)CO)C[C@@H](C)[C@@H](CN(C)C(=O)Nc2ccccc2)O3)cc1 do in these assays?
ERAP1 inh: 1; PGC1a acetyl inh: 2; rRNA inh HTS: -1; CASP6 VEID inh: -2; ARNT TACC3 PPI: -10; S100A4 inh HTS: -3

Results for CC(Oc1cccc(Cl)c1)C(=O)Nc1nc(-c2ccccn2)cs1 (stereo not drawn) ?
ERAP1 inh: -1; PGC1a acetyl inh: -3; rRNA inh HTS: -57; CASP6 VEID inh: 1; ARNT TACC3 PPI: 53*; S100A4 inh HTS: 3; AlphaScreen ctr: -18%

What do the screens show for `COc1ccc(O)c(/C=N\NC(=O)CCn2nnc3ccccc32)c1`?
PGC1a acetyl inh: -4; ARNT TACC3 PPI: 51*; AlphaScreen ctr: -8%

Results for O=C(Nc1nnc(-c2ccncc2)o1)c1ccc2ccccc2c1 ?
ERAP1 inh: -5; PGC1a acetyl inh: -13; CASP6 VEID inh: 0; ARNT TACC3 PPI: 20; S100A4 inh HTS: -1

What do the screens show for `CCCC(=O)N1CCC2(CC1)CN[C@@H](CO)c1c2c2ccc(OC)cc2n1C`?
rRNA inh HTS: 2

How did CC(=O)Nc1nc(N)n(-c2ccccc2)n1 do in these assays?
PGC1a acetyl inh: 4; ARNT TACC3 PPI: 2

Results for COc1cccc(/C=N/NC(=O)C(=O)N2CCCCCC2)c1O ?
ERAP1 inh: -3; rRNA inh HTS: -26; CASP6 VEID inh: -16; ARNT TACC3 PPI: 60*; S100A4 inh HTS: -1; AlphaScreen ctr: -19%

What do the screens show for `NS(=O)(=O)c1ccc(CCNC(=O)c2ccc3c(c2)OCO3)cc1`?
ERAP1 inh: 2; rRNA inh HTS: -1; CASP6 VEID inh: 1; ARNT TACC3 PPI: 41*; S100A4 inh HTS: 12; AlphaScreen ctr: 5%

How did CCC(=O)Nc1ccc2c(c1)OC[C@H](C)N(C(C)=O)C[C@@H](C)[C@H](OC)CN(C)C2=O do in these assays?
ERAP1 inh: 2; PGC1a acetyl inh: 18; rRNA inh HTS: 2; CASP6 VEID inh: 0; S100A4 inh HTS: 15

Results for COc1cc(/C=N/Nc2nn3cnnc3c3ccccc23)ccc1O ?
PGC1a acetyl inh: -2; ARNT TACC3 PPI: 50*; AlphaScreen ctr: -30%

What do the screens show for `CCOc1ccc(C=NNc2ccc(S(=O)(=O)Nc3ccccc3C(=O)O)cc2[N+](=O)[O-])cc1OC`?
ARNT TACC3 PPI: -2

What do the screens show for `O=C(C[C@H]1CC[C@H](NC(=O)NC2CCCCC2)[C@H](CO)O1)NCc1ccccc1`?
ERAP1 inh: 2; PGC1a acetyl inh: 5; rRNA inh HTS: 4; CASP6 VEID inh: 2; ARNT TACC3 PPI: 0; S100A4 inh HTS: -2

Results for O=S(=O)(N[C@@H]1CC[C@@H](CCn2cc(-c3ccccn3)nn2)O[C@H]1CO)c1cccc(Cl)c1 ?
ERAP1 inh: -2; PGC1a acetyl inh: -9; rRNA inh HTS: -4; CASP6 VEID inh: 1; ARNT TACC3 PPI: 66*; S100A4 inh HTS: 11; AlphaScreen ctr: 41µM*

Results for O=C(C[C@H]1C=C[C@@H](NC(=O)Nc2ccccc2)[C@@H](CO)O1)NCc1ccccn1 ?
ERAP1 inh: -2; PGC1a acetyl inh: 5; rRNA inh HTS: 1; CASP6 VEID inh: -3; ARNT TACC3 PPI: 35*; S100A4 inh HTS: 7; AlphaScreen ctr: -8%[42 µM]

Results for N=C1/C(=C\c2ccc(OC(=O)c3ccccc3)cc2)C(=O)N=C2SC(N3CCOCC3)=NN12 ?
ERAP1 inh: 1; rRNA inh HTS: -1; CASP6 VEID inh: 3; ARNT TACC3 PPI: 10; S100A4 inh HTS: -2

How did CO[C@@H]1CC[C@@H]2CCOc3c(C#N)cccc3C(=O)N(C)[C@@H](C)C(=O)N(C)C[C@H]1O2 do in these assays?
ERAP1 inh: 3; PGC1a acetyl inh: 9; rRNA inh HTS: 2; CASP6 VEID inh: 4; ARNT TACC3 PPI: 3; S100A4 inh HTS: -38

Results for O=C(O)c1cccnc1Cl ?
ERAP1 inh: 1; PGC1a acetyl inh: 6; rRNA inh HTS: 3; CASP6 VEID inh: -2; ARNT TACC3 PPI: 22; S100A4 inh HTS: -7

How did CCCNC(=O)N1CC2(C1)CN(Cc1ccccc1)[C@@H](CO)c1[nH]c3cc(OC)ccc3c12 do in these assays?
ERAP1 inh: -2; PGC1a acetyl inh: -5; rRNA inh HTS: 1; S100A4 inh HTS: 2
